Consider two compounds from article PMC9942236 (Science translational medicine, 2023).

Each structure is given as a SMILES string.

One experiment deals with HA-Ras cells. Briefly: Cell viability of transformed astrocytes expressing HRAS G12V. In kind it is cell-based, human. To be noted: read-out: EC50 (cell viability), 1% serum, 96h. The essentials: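 Human astrocytes immortalized with E6/E7/hTERT and transformed by HRAS G12V expression were treated with test compound in 1% serum for 96 h, then viability was measured. At least three independent biological replicates; experiments repeated at least three times; mean ± SD.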

Another experiment has as its system M120. Briefly: Short-term cell viability of recurrent GSC line M120. To be noted: YTX-7739 at 10 μM, TMZ 50–100μM. In kind it is cell-based, human.
Experiment [1] concerns 83 GSC orthotopic brain tumors. The experiment is described as follows: Orthotopic 83 GSC mouse model: tumor growth and survival. In kind it is in vivo. The conditions noted are these: 83-bearing mice; YTX-7739 30mg/kg, TMZ 10mg/kg, IP.
Experiment [2] has as its system MGG8 orthotopic brain tumors. The experiment is described as follows: Orthotopic MGG8 GSC mouse model: tumor growth and survival. In kind it is in vivo. The conditions noted are these: MGG8-bearing mice; YTX-7739 30 mg/kg, TMZ 5mg/kg, IP. The essentials: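 Fluc-expressing MGG8 GSCs (1–5 × 10⁴) implanted into left forebrain of male/female athymic nude mice; treatment began once tumors bioluminescence-detected (D-luciferin 150 mg/kg IP). Groups (n=8): vehicle (0.5% methylcellulose + 0.2% Tween80 in saline), test compound 30 mg/kg, TMZ 5 mg/kg (in 5% dextrose), or combination, IP. Tumor growth by bioluminescence; Kaplan-Meier survival, two-sided log-rank test; study ended at six months.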

Regarding `Cc1nnc(-c2ccc(N3CCC(Oc4cc(F)ccc4Cl)CC3)nn2)o1` [CAY10566], the concentration giving a half-maximal response (EC50) (as a rule, the concentration giving half of the maximal effect) with HA-Ras cells was 18.6 nM.

Regarding `Cn1nnc2c(C(N)=O)ncn2c1=O` [TMZ, Temozolomide], the short-term cell viability result in the experiment on M120 is “ineffective”. For the same compound, in experiment [1], the median survival is listed as 32 days and the tumor growth result is listed as “initially delayed tumor growth”. Further, in experiment [2], the survival is on record as 106.5 days and the “survival percentage at six months after tumor implantation” value is recorded as 25%.
